≈ marks a conversion by molar mass, not a printed value. Entries after “also recorded” stand apart in the source; their conditions may differ.
Experiments:
A. baumannii strain 2208 [1] = test: Checkerboard MIC with polymixin B nonapeptide against A. baumannii strain 2208; assay type: cell-based
AbFabI = AbFabI (Acinetobacter baumannii, UniProt A0ABX6CD96); test: AbFabI enzyme inhibition, NADH fluorescence IC50 assay; assay type: biochemical; conditions: for IC50: IC50 against AbFabI, 200 nM AbFabI, 300 μM crotonyl-CoA, 200 μM NADH; for fold higher AbFabI IC50 than compound 23: relative to compound 23
MDR A. baumannii = test: Checkerboard MIC with colistin against MDR A. baumannii; assay type: cell-based
S. aureus = test: MIC against S. aureus, stated across the strains tested; assay type: cell-based; conditions: Staphylococcus aureus, read-out: MIC in S. aureus (across strains tested), in μM
SaFabI = molecular target: T1, SaFabI (Staphylococcus aureus, UniProt Q6GI75); test: SaFabI enzyme inhibition, NADPH fluorescence IC50 assay; assay type: biochemical; conditions: for fold improvement in SaFabI IC50 compared to compound 1: relative to compound 1; for fold less potent than compound 8 (SaFabI IC50): relative to compound 8
T1 sequence (Q6GI75 1-256): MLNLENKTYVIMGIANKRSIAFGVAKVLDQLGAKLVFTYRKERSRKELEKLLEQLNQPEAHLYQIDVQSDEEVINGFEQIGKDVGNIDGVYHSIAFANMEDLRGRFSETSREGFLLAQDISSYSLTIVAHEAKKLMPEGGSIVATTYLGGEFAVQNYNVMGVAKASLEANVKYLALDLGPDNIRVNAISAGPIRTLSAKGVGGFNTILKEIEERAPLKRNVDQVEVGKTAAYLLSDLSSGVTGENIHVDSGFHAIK
Procedure, shortened: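 NADPH fluorescence was read at 340/460 nm. Test compound ranged 0.4 nM–200 μM. Percent inhibition came from 10-min slopes versus DMSO control. At least two independent runs, each in duplicate. Interference was checked before substrate addition.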

A. baumannii strain 2208 [2] = test: Checkerboard MIC with colistin against A. baumannii strain 2208; assay type: cell-based
[3] = system: E. coli strain BW25113 ΔTolC; test: MIC, microbroth dilution, E. coli efflux pump mutant; assay type: cell-based; conditions: Escherichia coli, BW25113, read-out: MIC E. coli TolC- strain, in μM
[4] = system: S. aureus strain RN4220 overexpressing SaFabI; test: MIC, microbroth dilution, S. aureus RN4220 overexpressing SaFabI; assay type: cell-based; conditions: versus native strain RN4220; 4-fold or higher indicates on-target
[5] = system: S. aureus strain RN4220 overexpressing SaFabI; conditions: control; cited from earlier work

Question: Which Effect (A. baumannii strain 2208 [1]) does the source give for `O=C(Cc1ccccc1Cl)N1CCC(c2ccccc2)C1` (stereo not drawn) [Compound 1] here?
Answer: Synergy

Question: What about the IC50 (AbFabI) of the same compound?
Answer: < 10 µM

Question: What about the Effect (MDR A. baumannii) of the same compound?
Answer: Synergy

Question: And the MIC (S. aureus)?
Answer: 42 to 84 µM (≈ 12.6 to 25.2 µg/mL)

Question: With `O=C(Cc1ccccc1F)N1CCC(c2ccccc2)C1` (stereo not drawn) [Compound 2] as the compound, how does the IC50 (AbFabI) read?
Answer: < 10 µM

Question: And the “fold improvement in SaFabI IC50 compared to compound 1” value (SaFabI)?
Answer: 2 fold

Question: For `COc1ccccc1C1CCN(C(=O)Cc2ccccc2F)C1` (stereo not drawn) [Compound 3], which “fold less potent than compound 8 (SaFabI IC50)” value (SaFabI) is on record?
Answer: 9 fold

Question: Which IC50 (AbFabI) does the source give for `O=C(Cc1cccc(F)c1F)N1CCC(c2ccccc2)C1` (stereo not drawn) [Compound 4] here?
Answer: < 10 µM

Question: With `COc1ccccc1C1CCN(C(=O)Cc2cccc(F)c2F)C1` (stereo not drawn) [Compound 5] as the compound, how does the “fold less potent than compound 8 (SaFabI IC50)” value (SaFabI) read?
Answer: 6 fold

Question: For `O=C(Cc1c(F)cccc1F)N1CCC(c2ccccc2)C1` (stereo not drawn) [Compound 6], which IC50 (AbFabI) is on record?
Answer: < 10 µM

Question: What about the “fold improvement in SaFabI IC50 compared to compound 1” value (SaFabI) of the same compound?
Answer: 5 fold

Question: What does the source list for `COc1ccccc1C1CCN(C(=O)Cc2c(F)cccc2F)C1` (stereo not drawn) [Compound 7]?
Answer: IC50 (AbFabI): < 10 µM; fold poorer SaFabI inhibitory activity compared to compound 6 (SaFabI; relative to compound 6): ~3 fold; fold less potent than compound 8 (SaFabI IC50) (SaFabI): 11 fold; Effect (A. baumannii strain 2208 [2]): excellent synergy

Question: Which IC50 (AbFabI) does the source give for `COc1ccccc1C1CCN(C(=O)Cc2ccccc2Cl)C1` (stereo not drawn) [Compound 8] here?
Answer: < 10 µM

Question: What about the Effect (MDR A. baumannii) of the same compound?
Answer: Synergy

Question: For `COc1ccc(C2CCN(C(=O)Cc3ccccc3Cl)C2)cc1` (stereo not drawn) [Compound 9], which “fold less potent than compound 8 (SaFabI IC50)” value (SaFabI) is on record?
Answer: 25 fold

Question: Which Effect (A. baumannii strain 2208 [2]) does the source give for `O=C(Cc1ccccc1Cl)N1CCC(c2ccccn2)C1` (stereo not drawn) [Compound 10] here?
Answer: did not show synergistic behavior; also recorded: No synergy/Synergy

Question: With `O=C(Cc1ccccc1Cl)N1CCC(c2nccs2)C1` (stereo not drawn) [Compound 11] as the compound, how does the Effect (A. baumannii strain 2208 [2]) read?
Answer: did not show synergistic behavior; also recorded: No synergy

Question: Which IC50 (AbFabI) does the source give for `O=C(Cc1ccccc1Cl)N1CCC(c2ccc3c(c2)OCO3)C1` (stereo not drawn) [Compound 12] here?
Answer: < 10 µM

Question: And the “fold change in AbFabI IC50 compared to compound 1” value (AbFabI; relative to compound 1)?
Answer: 2 to 3 fold

Question: And the Effect (MDR A. baumannii)?
Answer: Synergy

Question: Which “AbFabI enzyme inhibitory activity (in words)” value (AbFabI) does the source give for `CC(C)S(=O)(=O)c1ccc(CC(=O)N2CCC(c3ccc4c(c3)OCO4)C2)cc1` (stereo not drawn) [Compound 22] here?
Answer: loss in activity

Question: And the “SaFabI enzyme inhibitory activity (in words)” value (SaFabI)?
Answer: not tolerated

Question: For `CC(=O)Nc1ccc(/C=C/C(=O)N2CCC(c3ccccc3)C2)cn1` (stereo not drawn) [Compound 23], which Effect (A. baumannii strain 2208 [2]) is on record?
Answer: did not show synergistic behavior; also recorded: No synergy

Question: With `COc1ccccc1C1CCN(C(=O)/C=C/c2ccc(NC(C)=O)nc2)C1` (stereo not drawn) [Compound 24] as the compound, how does the Effect (A. baumannii strain 2208 [1]) read?
Answer: Synergy

Question: What about the IC50 (AbFabI) of the same compound?
Answer: < 10 µM

Question: What about the MIC [3] of the same compound?
Answer: 2 µM (≈ 0.731 µg/mL)

Question: What about the Effect (MDR A. baumannii) of the same compound?
Answer: Synergy

Question: For `CC(=O)Nc1ccc(/C=C/C(=O)N2CCC(c3ccc4c(c3)OCO4)C2)cn1` (stereo not drawn) [Compound 26], which Effect (A. baumannii strain 2208 [2]) is on record?
Answer: did not show synergistic behavior; also recorded: No synergy

Question: What does the source list for `CC(=O)Nc1ccc(/C=C/C(=O)N2CCC(c3nccs3)C2)cn1` (stereo not drawn) [Compound 27]?
Answer: fold higher AbFabI IC50 than compound 23 (AbFabI): 15 to 40 fold; Effect (A. baumannii strain 2208 [2]): did not show synergistic behavior; also recorded: No synergy

Question: For `CC(=O)Nc1ccc(/C=C/C(=O)N2CCC(c3ccccn3)C2)cn1` (stereo not drawn) [Compound 28], which “fold higher AbFabI IC50 than compound 23” value (AbFabI) is on record?
Answer: 15 to 40 fold

Question: And the Effect (A. baumannii strain 2208 [2])?
Answer: did not show synergistic behavior; also recorded: No synergy

Question: With `COc1ccccc1C1CCN(C(=O)/C=C/c2ccc(NC(C)=O)cc2)C1` (stereo not drawn) [Compound 29] as the compound, how does the “AbFabI enzyme inhibitory activity (in words)” value (AbFabI) read?
Answer: complete loss in enzyme inhibitory activity

Question: What about the “SaFabI enzyme inhibitory activity (in words)” value (SaFabI) of the same compound?
Answer: complete loss in enzyme inhibitory activity

Question: Which “fold increase in MIC with S. aureus strain overexpressing SaFabI” value [4] does the source give for `O=C(N[C@H](CO)[C@H](O)c1ccc([N+](=O)[O-])cc1)C(Cl)Cl` [chloramphenicol] here?
Answer: remained unchanged

Question: Which “fold increase in MIC with S. aureus strain overexpressing SaFabI” value [4] does the source give for `CC[C@H]1OC(=O)[C@H](C)[C@@H](O[C@H]2C[C@@](C)(OC)[C@@H](O)[C@H](C)O2)[C@H](C)[C@@H](O[C@@H]2O[C@H](C)C[C@H](N(C)C)[C@H]2O)[C@](C)(O)C[C@@H](C)C(=O)[C@H](C)[C@@H](O)[C@]1(C)O` [erythromycin] here?
Answer: remained unchanged

Question: With `CN[C@@H]1[C@H](O[C@H]2[C@H](O[C@H]3[C@H](O)[C@@H](O)[C@H](N=C(N)N)[C@@H](O)[C@@H]3N=C(N)N)O[C@@H](C)[C@]2(O)C=O)O[C@@H](CO)[C@H](O)[C@H]1O` [streptomycin] as the compound, how does the “fold increase in MIC with S. aureus strain overexpressing SaFabI” value [4] read?
Answer: remained unchanged

Question: For `CN(C)[C@@H]1C(O)=C(C(N)=O)C(=O)[C@@]2(O)C(O)=C3C(=O)c4c(O)cccc4[C@@](C)(O)[C@H]3C[C@@H]12` [tetracycline], which “fold increase in MIC with S. aureus strain overexpressing SaFabI” value [4] is on record?
Answer: remained unchanged

Question: For `Oc1cc(Cl)ccc1Oc1ccc(Cl)cc1Cl` [triclosan], which “fold increase in MIC with S. aureus strain overexpressing FabI” value [5] is on record?
Answer: 8 fold

Reference: PMC5733704 (Bioorganic & medicinal chemistry, 2017)
